For series [1], the target named is T1, Glucagon receptor (Homo sapiens, UniProt P47871). Kind of series: Antagonist activity at human glucagon receptor expressed in CHO cells assessed as inhibition of forskolin/glucagon-induced cAMP production preincubated for 30 mins before glucagon challenge measured after 30 mins using [125I]-cAMP by liquid scintillation counting. The format is functional, cell-based. Summed up:
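Glucagon-induced cAMP production measured in CHO cells transfected with hGCGR. IC50 reported as the average rounded to two significant figures, with SEM when measured more than once.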

The target in series [2] is T1, Glucagon receptor. Nature of the series: Displacement of [125I]-glucagon from human glucagon receptor expressed in CHO cells after 4 to 12 hrs by scintillation proximity assay. It counts as cell-based. Summed up:
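Scintillation proximity assay on membranes from CHO cells expressing hGCGR, measuring inhibition of ¹²⁵I-labelled glucagon binding. IC50 reported as the average rounded to two significant figures, with standard error of the mean when more than one measurement was made.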
For orientation: In a radioligand displacement assay an active substance lowers the binding of a labelled ligand.

The nature of series [3]: Plasma clearance in rat at 1 mg/kg, iv and 2 mg/kg, po. The format is ADME, organism-based. Summed up:
(§1)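 Rat PK with dosing at 1 mg/kg IV and 2 mg/kg PO, vehicle DMSO/water/PEG400 15:35:55. Parameters were plasma clearance, Vd, t1/2, dose-normalised PO AUC and Cmax, and %F.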

Series [4] can be described thus: Oral bioavailability in rat at 2 mg/kg. The format is ADME, organism-based. The conditions noted are these: in vivo. Summed up: as §1
Series [5] relates to Rattus norvegicus. Nature of the series: Dose normalised AUC in rat at 2 mg/kg, po. The arrangement: dose 2 mg/kg, route oral. The format is ADME, organism-based. Particulars: in vivo. The gist of the method: as §1
In series [6] the test system is Rattus norvegicus. Nature of the series: Dose normalised Cmax in rat at 1 mg/kg, iv and 2 mg/kg, po. The format is ADME, organism-based. The conditions noted are these: in vivo. The gist of the method:
as §1

Series [7] is described as follows: Half life in rat at 1 mg/kg, iv and 2 mg/kg, po. The format is ADME, organism-based. Particulars: in vivo. The gist of the method: as §1
A short description of series [8]: Volume of distribution in rat at 1 mg/kg, iv and 2 mg/kg, po. It counts as ADME, organism-based. Particulars: in vivo. Summed up:
as §1

The nature of series [9]: Solubility of the compound. It counts as physicochemical.
Series [10] can be described thus: Oral bioavailability in rat. It counts as ADME, organism-based. The conditions noted are these: in vivo. The gist of the method: as §1
Series [11] can be described thus: Clearance in rat. The format is ADME, organism-based. The conditions noted are these: in vivo. The gist of the method: as §1

The results in this text go back to ChEMBL document CHEMBL1921704, “Discovery of N-aryl-2-acylindole human glucagon receptor antagonists” (Bioorg Med Chem Lett, 2011).

Each structure is given as a SMILES string.

T1 sequence (P47871 whole entry): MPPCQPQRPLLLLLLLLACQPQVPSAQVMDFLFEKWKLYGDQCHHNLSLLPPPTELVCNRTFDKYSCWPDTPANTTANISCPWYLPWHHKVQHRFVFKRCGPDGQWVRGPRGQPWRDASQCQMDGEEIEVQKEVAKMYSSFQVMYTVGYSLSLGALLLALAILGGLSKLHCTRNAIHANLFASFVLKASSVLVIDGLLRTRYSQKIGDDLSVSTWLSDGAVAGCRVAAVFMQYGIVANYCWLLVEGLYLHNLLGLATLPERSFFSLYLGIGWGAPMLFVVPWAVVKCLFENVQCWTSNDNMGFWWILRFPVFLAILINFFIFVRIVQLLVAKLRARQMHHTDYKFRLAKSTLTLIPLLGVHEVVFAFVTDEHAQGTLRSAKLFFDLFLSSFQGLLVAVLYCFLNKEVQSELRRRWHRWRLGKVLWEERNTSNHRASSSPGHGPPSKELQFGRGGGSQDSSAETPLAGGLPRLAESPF

`CCCCC[C@@H](Cc1ccc(C(=O)NCCC(=O)O)cc1)C(=O)c1cc2cc(OC)ccc2n1-c1cccc(C(F)(F)F)c1`: the IC50 (as a rule, the midpoint of a concentration-inhibition curve) in series [1] turned out to be 0.035 µM; in series [2] it was 0.026 µM.

Turning to `CCCCC[C@@H](Cc1ccc(C(=O)NCCC(=O)O)cc1)C(=O)c1cc2cc(C(F)(F)F)ccc2n1-c1cccc(C(F)(F)F)c1`, the IC50 in series [1] is 0.044 µM; in series [2] it was 0.016 µM.

On to `CCCC(Cc1ccc(C(=O)NCCC(=O)O)cc1)C(=O)c1cc2cc(Cl)ccc2n1-c1cccc(OC(F)(F)F)c1` (single isomer, unassigned), for which the half-maximal inhibitory concentration (IC50) in series [1] is 0.035 µM; in series [2] it was 0.024 µM.

`CCCC(Cc1ccc(C(=O)NCCC(=O)O)cc1)C(=O)c1cc2cc(Cl)ccc2n1-c1ccc(Cl)c(C(F)(F)F)c1` (single isomer, unassigned): in series [3], the clearance was 0.552 L/h/kg. In series [4], the bioavailability (as a rule, the share of a dose that reaches the circulation, judged against a reference dose that is usually intravenous) is 17%. Besides, in series [5], the AUC/dose worked out at 0.52 µM·h. In addition, the Cmax/dose in series [6] amounted to 0.15 µM. Besides, in [7], the half-life (as a rule, the time in which the quantity being followed falls by half) was 1.3 h. In series [8], this compound had a Vd of 0.84 L/kg. Besides, the values for the concentration for half-maximal inhibition (IC50) in series [1] and in [2] were 0.017 µM and 0.012 µM, respectively.

With `CCCC(Cc1ccc(C(=O)NCCC(=O)O)cc1)C(=O)c1cc2cc(Cl)ccc2n1-c1ccc2cc(OC)ccc2c1` (single isomer, unassigned), the IC50 was 0.095 µM in series [1] and 0.034 µM in series [2].

In the case of `CCCC(Cc1ccc(C(=O)NCCC(=O)O)cc1)C(=O)c1cc2cc(Cl)ccc2n1-c1ccc(Cl)cc1` (single isomer, unassigned), the IC50 in series [1] was 0.1 µM; in series [2] it was 0.032 µM.

Take `CCC[C@@H](Cc1ccc(C(=O)NCCC(=O)O)cc1)C(=O)c1cc2cc(Cl)ccc2n1-c1cccc(C(F)(F)F)n1`: in series [3], the clearance was 1.44 L/h/kg. This compound registered a bioavailability in [4] of 9.1%. In series [5], this compound registered an AUC/dose of 0.15 µM·h. In [6], this compound yielded a Cmax/dose of 0.07 µM. Moreover, the half-life in series [7] is 1.1 h. Besides, the Vd in [8] worked out at 0.9 L/kg. Further, the values for the IC50 in series [1] and in series [2] were 0.034 µM and 0.0092 µM, respectively.

Take `CCCCC[C@@H](Cc1ccc(C(=O)NCCC(=O)O)cc1)C(=O)c1cc2cc(F)ccc2n1-c1cccc(C(F)(F)F)c1`: the results for the IC50 in series [1] and in series [2] were 0.02 µM and 0.01 µM, respectively.

On to `CCCCC[C@@H](Cc1ccc(C(=O)NCCC(=O)O)cc1)C(=O)c1cc2cc(OC(F)(F)F)ccc2n1-c1cccc(C(F)(F)F)c1`, for which the IC50 was 0.017 µM in series [1] and 0.0057 µM in series [2].

For the compound `CCC[C@@H](Cc1ccc(C(=O)NCCC(=O)O)cc1)C(=O)c1cc2cc(Cl)ccc2n1-c1cccc(C(F)(F)F)c1`, the clearance in series [3] was 0.852 L/h/kg. This compound gave a bioavailability in series [4] of 42%. Besides, the AUC/dose in [5] amounted to 0.85 µM·h. In series [6], this compound displayed a Cmax/dose of 0.25 µM. This compound also gave a half-life in series [7] of 1.7 h. The compound further gave a Vd in series [8] of 1.5 L/kg. Further, the results for the IC50 in series [1] and in [2] were 0.055 µM and 0.017 µM, respectively.

In the case of `Cn1/c(=N\c2ccc(OC(F)(F)F)cc2)n(Cc2ccc(C(=O)Nc3nnn[nH]3)cc2)c2cc(Cl)c(Cl)cc21`, the solubility entry in series [9] is “Insoluble”.

As for `CCCC(Cc1ccc(C(=O)NCCC(=O)O)cc1)C(=O)c1cc2cc(Cl)ccc2n1-c1ccc(C(C)(C)C)cc1` (single isomer, unassigned), in [10], the bioavailability stood at 38%. Further, the IC50 in series [1] and in series [2] was 0.052 µM throughout. The compound further showed a clearance in [11] of 0.282 L/h/kg.

`CC(C)CC[C@@H](Cc1ccc(C(=O)NCCC(=O)O)cc1)C(=O)c1cc2cc(Cl)ccc2n1-c1cccc(C(F)(F)F)c1`: the figures for the 50% inhibitory concentration (IC50) in [1] and in series [2] were 0.036 µM and 0.017 µM, respectively.

`O=C(Nc1nnn[nH]1)c1ccc(Cn2c(C(=O)c3ccc(OC(F)(F)F)cc3)cc3ccc(C(F)(F)F)cc32)cc1` had a bioavailability in [10] of 40%. The compound also registered a clearance in series [11] of 0.6 L/h/kg. In addition, the IC50 in [2] amounted to 0.051 µM.

On to `CCCC(Cc1ccc(C(=O)NCCC(=O)O)cc1)C(=O)c1cc2cc(Cl)ccc2n1-c1cc(Cl)cc(Cl)c1` (single isomer, unassigned), for which the IC50 in series [2] is 0.11 µM.

For `CCCC(Cc1ccc(C(=O)NCCC(=O)O)cc1)C(=O)c1cc2cc(Cl)ccc2n1-c1ccc(OC(F)(F)F)cc1` (single isomer, unassigned), the IC50 in series [1] was found to be 0.045 µM; in series [2] it was 0.028 µM.

As for `CCCC(Cc1ccc(C(=O)NCCC(=O)O)cc1)C(=O)c1cc2cc(Cl)ccc2n1-c1cnc2ccccc2c1` (single isomer, unassigned), the IC50 amounted to 0.718 µM in [1] and 0.058 µM in [2].

Regarding `O=C(O)CCNC(=O)c1ccc(C[C@H](CC2CC2)C(=O)c2cc3cc(Cl)ccc3n2-c2cccc(C(F)(F)F)c2)cc1`, the concentration for half-maximal inhibition (IC50) in [1] amounted to 0.055 µM; in series [2], 0.037 µM.

Consider `CCCC(Cc1ccc(C(=O)NCCC(=O)O)cc1)C(=O)c1cc2cc(Cl)ccc2n1-c1cc(C)cc(C)c1` (single isomer, unassigned), for which the 50% inhibitory concentration (IC50) in series [2] came out at 0.12 µM.

As for `CCCC(Cc1ccc(C(=O)NCCC(=O)O)cc1)C(=O)c1cc2cc(Cl)ccc2n1-c1ccc2c(c1)OCCO2` (single isomer, unassigned), the values for the IC50 in series [1] and in series [2] were 0.049 µM and 0.028 µM, respectively.

Consider `CCC[C@H](Cc1ccc(C(=O)NCCC(=O)O)cc1)C(=O)c1cc2cc(Cl)ccc2n1-c1cccc(C(F)(F)F)n1`, for which the IC50 in series [2] stood at 0.45 µM.

`CCCCC[C@@H](Cc1ccc(C(=O)NCCC(=O)O)cc1)C(=O)c1cc2cc(C)ccc2n1-c1cccc(C(F)(F)F)c1`: the IC50 in [1] came to 0.024 µM; in [2] it was 0.012 µM.

On to `CCCC(Cc1ccc(C(=O)NCCC(=O)O)cc1)C(=O)c1cc2cc(Cl)ccc2n1-c1cccc(F)c1` (single isomer, unassigned), for which the values for the IC50 in series [1] and in series [2] were 0.15 µM and 0.047 µM, respectively.

With `CCCC(Cc1ccc(C(=O)NCCC(=O)O)cc1)C(=O)c1cc2cc(Cl)ccc2n1-c1ccc(C(F)(F)F)cc1` (single isomer, unassigned), the IC50 in series [1] was 0.03 µM; in [2] it was 0.031 µM.

For `CCCC[C@@H](Cc1ccc(C(=O)NCCC(=O)O)cc1)C(=O)c1cc2cc(Cl)ccc2n1-c1cccc(C(F)(F)F)c1`, the results for the IC50 in [1] and in [2] were 0.042 µM and 0.016 µM, respectively.

Turning to `CCCC(Cc1ccc(C(=O)NCCC(=O)O)cc1)C(=O)c1cc2cc(Cl)ccc2n1-c1ccc(OC)c(C(F)(F)F)c1` (single isomer, unassigned), the IC50 in [1] was 0.039 µM; in [2], 0.023 µM.
